# Bioassay records as filed in PubChem.
# TLR4 MyD88 comp = blocks binding of human TLR4 to MyD88; HeLa CL3-4 TLR4/MyD88 BLA complementation, FRET ratio; inhibition, % at 8.4 µM; hit rate 0.18% among 200,000; AID 861; in the data active means inhibition above about 25%;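 further: 0% = vehicle and 100% = reference inhibitor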
# Beta2AR agonist = human beta-2 adrenergic receptor agonism by FAP; response, % (concentration not given with the values); hit rate 0.43% among 340,000; Am2.2-beta2AR cells, FAP receptor internalization, flow cytometry; P07550;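 active means response above a set limit, near 3 SD of response in nonfluorescent compounds, cut at about 42% in these data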
# NOD2-RIPK2 inh = inhibitors of human NOD2-RIPK2 interaction | O43353 | CHO BLA complementation NOD2-RIPK2, CCF4 ratio | inhibition, % at 4.98 µM | hit rate 0.38% among 360,000 | AID 624267; in the data active means inhibition above about 21%;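 further: 0% = vehicle only and 100% = reference blocker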
# ABHD5 PLIN5 PPI = ABHD5-PLIN5 protein interaction inhibition. Q00G26+Q8WTS1. Split G. princeps luciferase complementation, luminescence, 4 h. inhibition, % at 4 µM. hit rate 0.78% among 360,000. AID 602281;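 active means inhibition above the mean inhibition across every tested compound plus 3 SD, cut at about 22% in these data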;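 further: 0% = DMSO only wells and the 100% control is not disclosed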
# TLR9-MyD88 block = inhibitors of human TLR9-MyD88 binding | CHO BLA complementation TLR9-MyD88, CCF4 FRET ratio | Q9NR96+Q99836 | inhibition, % at 4.98 µM | hit rate 0.21% among 340,000;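 active means inhibition above the mean over all tested compounds plus 3 SD, cut at about 21% in these data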;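 further: 0% = DMSO only wells and 100% = clavulanate BLA inhibitor control wells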
# Target sequence (Q99836 whole entry, looked up): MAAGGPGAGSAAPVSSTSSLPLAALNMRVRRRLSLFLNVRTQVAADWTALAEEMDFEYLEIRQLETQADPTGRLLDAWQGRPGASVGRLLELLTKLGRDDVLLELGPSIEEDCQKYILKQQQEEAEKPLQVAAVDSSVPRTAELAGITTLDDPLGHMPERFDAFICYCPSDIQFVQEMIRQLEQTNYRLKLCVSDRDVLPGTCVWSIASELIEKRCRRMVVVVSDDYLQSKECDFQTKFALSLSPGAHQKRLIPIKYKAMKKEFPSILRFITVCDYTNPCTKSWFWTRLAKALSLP
# Target sequence (Q9NR96 whole entry, looked up): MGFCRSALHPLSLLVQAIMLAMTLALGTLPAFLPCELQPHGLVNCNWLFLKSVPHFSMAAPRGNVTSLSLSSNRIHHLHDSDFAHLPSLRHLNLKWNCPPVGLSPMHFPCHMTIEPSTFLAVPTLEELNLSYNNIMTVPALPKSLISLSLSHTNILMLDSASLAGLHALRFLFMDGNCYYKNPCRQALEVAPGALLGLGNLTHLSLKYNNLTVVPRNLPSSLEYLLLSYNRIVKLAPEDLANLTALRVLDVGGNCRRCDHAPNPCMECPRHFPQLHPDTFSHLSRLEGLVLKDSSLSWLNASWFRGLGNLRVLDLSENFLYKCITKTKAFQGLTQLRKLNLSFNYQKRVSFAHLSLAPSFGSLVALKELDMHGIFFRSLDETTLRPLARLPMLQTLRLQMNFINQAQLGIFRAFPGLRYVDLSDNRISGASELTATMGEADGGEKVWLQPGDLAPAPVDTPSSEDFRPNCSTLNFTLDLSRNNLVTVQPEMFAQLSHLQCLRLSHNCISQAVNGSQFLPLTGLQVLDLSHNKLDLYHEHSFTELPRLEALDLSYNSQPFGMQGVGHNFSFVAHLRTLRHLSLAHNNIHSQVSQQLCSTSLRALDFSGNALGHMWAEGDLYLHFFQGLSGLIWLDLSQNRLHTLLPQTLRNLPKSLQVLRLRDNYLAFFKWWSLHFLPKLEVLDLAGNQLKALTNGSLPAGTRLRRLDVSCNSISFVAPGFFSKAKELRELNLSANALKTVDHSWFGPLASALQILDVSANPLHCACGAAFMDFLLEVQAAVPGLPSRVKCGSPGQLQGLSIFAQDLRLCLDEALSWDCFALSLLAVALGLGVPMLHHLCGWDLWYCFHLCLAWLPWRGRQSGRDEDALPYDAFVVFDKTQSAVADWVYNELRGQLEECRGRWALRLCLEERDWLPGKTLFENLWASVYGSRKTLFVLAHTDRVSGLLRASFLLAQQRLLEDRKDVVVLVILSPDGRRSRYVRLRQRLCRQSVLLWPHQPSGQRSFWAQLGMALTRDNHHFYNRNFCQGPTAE
# Dynein transport = blocks dynein driven cargo transport along microtubules; 3617.4 mouse cells, GR-EGFP nuclear translocation imaging; test concentration mostly 20 µM; stimulated with dexamethasone, 1 µM; stronger effect = lower value; z-score, hits read low; hit rate 0.47% among 220,000; AID 1381;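 active means plate z-score of nuclear minus cytoplasmic receptor signal below a set negative limit, without overly bright fluorescence or cell loss, cut at about -3.5 in these data, passing the limit was not always enough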;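 further: z-score of nuclear minus cytoplasmic ring GR-EGFP intensity difference per well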
#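 Buffer or medium: tetracycline-free induction medium containing charcoal-stripped FBS / Reagent: dexamethasone agonist, 1.0 µM final, for 30 min / Technique: automated 10x imaging of fixed Hoechst-stained cells / Times: induction 48 h, compound 1 h, agonist 30 min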
# TLR9-MyD88 cf = confirmation of human TLR9-MyD88 binding inhibitors | shares compounds with TLR9-MyD88 block | CHO TLR9/MyD88 BLA complementation, CCF4 FRET ratio | inhibition, % at 4.98 µM | hit rate 51% among 680 | AID 540250;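 active means mean inhibition across three repeats above about 21% taken from the earlier screen, limit read from the data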;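 further: blue over green emission ratio reports constitutive TLR9 MyD88 association via BLA complementation; 0% = DMSO vehicle wells and 100% = clavulanate BLA inhibitor wells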
# BLA counter = beta-lactamase reporter inhibition, counter-screen artifact; shares compounds with TLR9-MyD88 block; CHO-BLA cells, CCF4 FRET ratio, BLA reporter; inhibition, % at 4.98 µM; hit rate 7% among 680; AID 540251;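 active means mean inhibition above a 50% cutoff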;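 further: counterscreen of TLR9-MyD88 hits on CMV-driven BLA in CHO-K1 cells; 0% = DMSO alone and 100% = clavulanate blocking BLA; higher means less blue over green ratio so more BLA blockade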
# TLR9 CHO tox = CHO cell toxicity counter-screen for TLR9-MyD88 inhibitors; shares compounds with TLR9-MyD88 block; TLR9-MyD88 CHO cells cytotoxicity, luminescence; inhibition, % at 4.98 µM; hit rate 39% among 680; AID 588336; in the data active means inhibition above about 11%
# * = called active by the depositor; . = no result given. Rows were chosen to be rich in hits. Some 1.6% of all compounds tested hit in one or more screens of this group.
SMILES,TLR4 MyD88 comp,Beta2AR agonist,NOD2-RIPK2 inh,ABHD5 PLIN5 PPI,TLR9-MyD88 block,Dynein transport,TLR9-MyD88 cf,BLA counter,TLR9 CHO tox
Cc1ccc(Cl)c(NC(=O)COC(=O)c2ccccc2C(=O)c2ccc(Cl)c([N+](=O)[O-])c2)c1Cl,13,14,-2,6,27*,-1.2,29*,18,15*
O=C(COC(=O)c1cccc(Br)c1)Nc1ccc2[nH]c(=O)[nH]c2c1,.,-6,3,-1,21*,.,0,-2,3
O=C(C1=NN(c2ccccc2)C2C(=O)N(c3ccc(Cl)cc3)C(=O)C12)c1ccccc1 (configuration not stated),15,8,15,-2,30*,0.15,25*,24,-1
O=C(NCc1cccc(C(F)(F)F)c1)c1cccc2c1C(=O)c1ccc(N3CCC(Cc4ccccc4)CC3)cc1S2(=O)=O,.,-42,20,-10,31*,.,45*,47,8
CS(=O)(=O)c1cnc(-c2cccnc2)nc1N,-2,8,-12,0,22*,0.79,0,-1,6
CC(C)(C)c1cc(NC(=O)c2c(F)cccc2Cl)n(-c2ccccc2)n1,.,1,1,3,23*,.,3,4,1
Clc1ccc(/C=N/NC2=Nc3cccc4cccc2c34)cc1,5,2,11,3,29*,-1.1,14,12,7
CCNC(=O)C1CCCN(C(=O)c2ccc(C(=O)OC)cc2)CC1 (configuration not stated),.,.,-6,0,.,.,.,.,.
COc1ccc(C2=CC(c3ccco3)n3ncnc3N2)cc1 (configuration not stated),8,10,21*,4,28*,0.36,8,10,7
CCNC(=O)C1(C)CCN(C(=O)c2cccnc2SC)C1 (configuration not stated),.,.,-3,0,.,.,.,.,.
O=C(Nc1ccccn1)C1CCN(C(=O)c2ccc(Cl)cc2)CC1,.,.,-13,-3,-15,.,.,.,.
COc1ccccc1-c1cc(NC(C)=O)c2ncc(-c3cccc(C(C)=O)c3)n2c1,.,.,-3,6,.,.,.,.,.
CN1CCN(CCCNC(=O)c2ccc(/C=C3/Sc4ccccc4N(Cc4cccc(Cl)c4)C3=O)cc2)CC1,-3,24,8,21,-1,-1.1,.,.,.
O=c1c2cc(C(F)(F)F)ccc2sn1-c1ccccc1,.,.,-3,-16,23*,.,26*,-5,58*
COc1ccc(-c2ccc(C(=O)NCC3CCOCC3)c3occc23)c(C)c1,.,.,7,5,.,.,.,.,.
C=CCn1nc2n(c1=O)-c1ccccc1SC2,.,5,1,3,23*,-0.63,0,3,-2
CN1CCN(CCCNC(=O)c2ccc(/C=C3\Oc4ccccc4N(Cc4ccccc4F)C3=O)cc2)CC1,.,12,14,9,2,.,.,.,.
O=c1[nH]ncc(NCCc2ccccc2)c1Cl,-6,1,-5,2,24*,-0.69,-8,-5,-1
CC(=O)N(CC#CCN(C(C)=O)c1ccccc1)c1ccccc1,.,.,1,2,3,.,.,.,.
COc1cc(/C=N/NC(=O)c2ccc([N+](=O)[O-])cc2Cl)cc(Br)c1O,-4,-7,3,-2,34*,0.49,-2,-1,-4
COc1ccc(C2=NNC(=O)C2(C)Br)cc1 (configuration not stated),.,-5,-5,-9,-7,.,.,.,.
COc1ccc(OC)c(/C=C/C(=O)c2ccc3c(c2)OCCO3)c1,.,-4,18,13,-1,.,.,.,.
